Activity calls are given as the source filed them. The calls are words filed in the database; no cut-off is given here.

A short description of data set [1]: Inhibition of beta-naphthoflavone-induced Cyp1A in rat […] cell. Type of data set: cell-based. An outline of the steps: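 Enzyme source: homogenates of β-naphthoflavone-induced H4IIE rat hepatoma cells. Cyp1A activity measured as dealkylation of 3-cyano-7-ethoxycoumarin to fluorescent 3-cyano-7-hydroxycoumarin, expressed in nmol/min/mg protein. α-Naphthoflavone positive control. Dose-response to IC50; percent inhibition given at 50 µM final concentration.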

The target in data set [2] is Prostaglandin G/H synthase 1 (Homo sapiens) (UniProt P23219). As to the kind of experiment: Inhibition of COX1 at 100 uM. In a few lines:
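COX-1 (prostaglandin G/H synthase) activity followed by oxygen consumption during conversion of arachidonic acid to prostaglandins; single concentration 100 µM; IC50 only if inhibition exceeds 50%.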

For data set [3], the target named is T1, Aromatase (Homo sapiens, UniProt P11511).
T1 sequence (P11511 whole entry): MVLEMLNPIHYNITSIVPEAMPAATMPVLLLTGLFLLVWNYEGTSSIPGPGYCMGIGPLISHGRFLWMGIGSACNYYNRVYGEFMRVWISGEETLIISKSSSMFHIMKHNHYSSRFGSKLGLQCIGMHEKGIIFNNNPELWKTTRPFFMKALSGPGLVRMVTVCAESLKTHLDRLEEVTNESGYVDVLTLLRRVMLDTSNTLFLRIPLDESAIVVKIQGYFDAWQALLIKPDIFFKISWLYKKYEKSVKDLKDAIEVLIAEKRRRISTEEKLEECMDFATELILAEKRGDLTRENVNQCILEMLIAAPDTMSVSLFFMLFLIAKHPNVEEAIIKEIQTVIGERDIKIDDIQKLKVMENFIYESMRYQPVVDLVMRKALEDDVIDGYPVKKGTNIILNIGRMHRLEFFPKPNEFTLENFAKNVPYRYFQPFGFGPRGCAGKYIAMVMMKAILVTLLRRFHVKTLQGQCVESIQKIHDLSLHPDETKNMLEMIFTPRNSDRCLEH
As to the kind of experiment: Inhibition of human recombinant aromatase at 50 uM.

The nature of data set [4]: DPPH radical scavenging activity upto 250 uM. Type of data set: functional. An outline of the steps: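 Photometric reaction with stable DPPH free radical in microplate format, compounds up to 250 µM.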
In general terms: Loss of DPPH colour is used to gauge radical scavenging.

A short description of data set [5]: Superoxide anion radical scavenging activity upto 50 uM. The class given is functional. In a few lines:
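Superoxide anion generated by xanthine oxidase oxidising hypoxanthine to uric acid; scavenging tested up to 50 µM.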

The subject of data set [6] is Cyp1A (Rattus norvegicus). As to the kind of experiment: Inhibition of beta-naphthoflavone-induced Cyp1A in rat H4IIE cell at 50 uM. The settings on record: H4IIE cells with beta-naphthoflavone-induced Cyp1A.
Data set [7] can be described thus: Cytotoxicity against mouse Hepa 1c1c7 cells upto 400 uM. The class given is cell-based. In a few lines: (§1)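 Hepa 1c1c7 murine hepatoma cultures exposed in parallel with the QR induction assay; tested up to 400 µM for one hydroxanthone and up to 50 µM for the others; cytotoxicity judged alongside QR specific activity.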
Data set [8] is described as follows: Cytotoxicity against mouse Hepa 1c1c7 cells upto 50 uM. The class given is cell-based. An outline of the steps:
as §1

The target in data set [9] is T1, Aromatase. As to the kind of experiment: Inhibition of human recombinant aromatase.

Prostaglandin G/H synthase 1 (Homo sapiens), sequence (P23219 whole entry): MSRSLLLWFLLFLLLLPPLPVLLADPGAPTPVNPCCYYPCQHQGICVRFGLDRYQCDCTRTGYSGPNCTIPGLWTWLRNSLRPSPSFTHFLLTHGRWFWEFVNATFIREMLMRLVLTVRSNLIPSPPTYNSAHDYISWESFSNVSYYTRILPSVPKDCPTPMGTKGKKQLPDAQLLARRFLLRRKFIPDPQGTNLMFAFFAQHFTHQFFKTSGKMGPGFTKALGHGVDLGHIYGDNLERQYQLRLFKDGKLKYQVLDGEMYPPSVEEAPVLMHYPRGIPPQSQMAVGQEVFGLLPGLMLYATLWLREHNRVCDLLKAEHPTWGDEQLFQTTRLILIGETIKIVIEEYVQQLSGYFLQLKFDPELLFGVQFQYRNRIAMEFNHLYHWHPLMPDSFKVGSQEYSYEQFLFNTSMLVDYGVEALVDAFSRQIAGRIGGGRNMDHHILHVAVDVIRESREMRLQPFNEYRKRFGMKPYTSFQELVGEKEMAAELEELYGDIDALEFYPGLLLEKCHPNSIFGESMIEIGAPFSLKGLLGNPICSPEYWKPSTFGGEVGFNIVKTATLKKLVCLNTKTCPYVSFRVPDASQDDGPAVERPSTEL

`O=c1cc(-c2ccccc2)oc2c1ccc1ccccc12` [ALPHA-NAPHTHOFLAVONE] displayed an IC50 in data set [1] of 0.0035 µM.

Compound `Cc1cc(O)c(C(=O)c2c(O)cccc2O)c(C(=O)O)c1` [MONODICTYPHENONE] came in with an IC50 in data set [1] of over 50 µM. This compound also showed an inhibition in [2] of under 50%. The inhibition at 50 µM on Aromatase [3] was determined as 25%; in data set [6], 28%. Moreover, the outcome in data set [4] and in data set [5] was inactive.

On to `Cc1cc(O)c2c(c1)O[C@]1(C)[C@@H](O)[C@@H](O)C[C@H](O)[C@@H]1C2=O` [MONODICTYSIN A], for which the IC50 in [1] was over 50 µM. Besides, in data set [2], the inhibition is under 50%. Further, the inhibition at 50 µM on Aromatase [3] worked out at 32%; in [6] it was 40%. Further, in data set [7], the Activity result is “Not Active”. In addition, the outcome in [4] and in data set [5] was inactive.

In [1], `C[C@H]1C[C@H](O)[C@@H]2C(=O)c3c(O)cccc3O[C@]2(C)[C@H]1O` [MONODICTYSIN B] gave an IC50 of 23.3 µM. Besides, in [2], the inhibition was under 50%. Further, the inhibition at 50 µM on Aromatase [3] is 9%. In addition, the Activity result in data set [8] is given as “Not Active”. Also, the result in data set [4] and in data set [5] was inactive.

As for `COc1cc(O)c2c(c1)O[C@]1(C)[C@@H](O)[C@@H](C)C[C@H](O)[C@@H]1C2=O` [MONODICTYSIN C], the 50% inhibitory concentration (IC50) in data set [1] amounted to 3 µM; on Aromatase [9], 28.3 µM. Moreover, the inhibition in data set [2] was under 50%. In addition, the Activity result in [8] was “Not Active”. Further, the outcome in [4] and in [5] was inactive.

On to `Cc1cc(C(=O)O)c2c(=O)c3c(O)cccc3oc2c1` [MONODICTYXANTHONE], for which, in data set [1], the IC50 was determined as 34.8 µM. Further, the inhibition in data set [2] was under 50%. In addition, the inhibition at 50 µM on Aromatase [3] came out at 37%. Further, the result in [4] and in [5] was inactive.

A word on the IC50: it is the concentration needed to halve the response being measured. For orientation: inhibition means the share of the control response that was lost under treatment.
